According to PMC7750258 (Progress in neuro-psychopharmacology & biological psychiatry, 2020):
Read-outs that look alike come from different tables or passages of the source.

How the values were obtained:
C57BL/6J mice = assay: THC drug discrimination in mice; format: in vivo; settings: for substitution for the THC training dose: mice of both sexes; for ED50 (± SEM), THC drug discrimination: compound alone, i.p. 30 min pre-session
[1] = ref Huestis, 2007; Mazur et al., 2009; cited from earlier work
CB1 receptor [2] = biological target: T1, CB1 receptor (Mus musculus, UniProt P47746); assay: Agonist-stimulated [35S]GTPγS binding in mouse cerebellar membranes; format: biochemical, ICR mice; settings: mouse cerebellum, both sexes
T1 sequence (P47746 whole entry): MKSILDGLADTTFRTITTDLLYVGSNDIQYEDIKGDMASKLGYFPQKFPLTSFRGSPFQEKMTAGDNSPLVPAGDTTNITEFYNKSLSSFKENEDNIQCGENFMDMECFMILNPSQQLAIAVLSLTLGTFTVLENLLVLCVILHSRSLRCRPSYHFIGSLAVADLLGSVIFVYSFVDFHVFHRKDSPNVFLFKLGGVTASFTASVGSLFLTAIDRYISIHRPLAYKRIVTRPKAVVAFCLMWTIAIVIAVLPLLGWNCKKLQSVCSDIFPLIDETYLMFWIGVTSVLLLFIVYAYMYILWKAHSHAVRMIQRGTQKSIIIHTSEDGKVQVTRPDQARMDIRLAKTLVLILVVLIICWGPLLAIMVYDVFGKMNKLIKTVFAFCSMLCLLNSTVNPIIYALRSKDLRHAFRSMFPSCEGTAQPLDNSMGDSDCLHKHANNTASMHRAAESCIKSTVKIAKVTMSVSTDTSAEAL

CB1 receptor [3] = biological target: CB1 receptor (Rattus norvegicus, UniProt P20272); assay: Agonist-stimulated [35S]GTPγS binding in rat cerebellar membranes; format: biochemical, Sprague-Dawley rats; settings: rat cerebellum, both sexes
Chain of CB1 receptor (Rattus norvegicus, UniProt P20272) (P20272 whole entry): as the sequence (P47746 whole entry) above, with D95E counted along it

ICR mice [4] = assay: Cannabinoid tetrad: rectal temperature; format: in vivo; settings: for effect on body temperature: ICR mice of both sexes; for Body Temperature ED50 (± SEM): i.p., n=6, maximal effect −6°C
Procedure, shortened: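 Adult drug-naïve ICR mice of both sexes (n=6 per sex per dose) received vehicle or test compound. Baseline rectal temperature was taken before injection. Temperature was re-measured immediately after a 10 min locomotor session that began 30 min post-injection. […] It came from least-squares linear regression on the linear part of the dose-effect curve against log10 dose.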

ICR mice [5] = assay: Cannabinoid tetrad: ring immobility; format: in vivo; settings: for effect on ring immobility: ICR mice of both sexes; for Ring Immobility ED50 (± SEM): i.p., n=6, maximal effect 100% immobility
Procedure, shortened: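 Drug-naïve adult ICR mice, males and females (n=6 per sex per dose), were dosed with vehicle or test compound. At 50 min post-injection each mouse was placed on an elevated ring. Time spent immobile over 5 min was divided by 300 s and multiplied by 100 to give percent immobility.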

ICR mice [6] = assay: Cannabinoid tetrad: locomotor activity; format: in vivo; settings: female and male ICR mice, i.p., 10 min session 30 min after injection
Sprague-Dawley rats = assay: THC drug discrimination in rats; format: in vivo
rats = settings: ref Tseng and Craft (2001); cited from earlier work
CB1 receptor [7] = biological target: T1, CB1 receptor; assay: [3H]CP55,940 displacement binding in mouse cerebellar membranes; parameters: species or system ICR mice; settings: read-out: CB1 Binding Affinity (Ki in nM), cerebellum, N = 4 / value

**Q.** For `Cc1c(C(=O)NN2CCCCC2)nn(-c2ccc(Cl)cc2Cl)c1-c1ccc(Cl)cc1` [rimonabant, 5-(4-chlorophenyl)-1-(2,4-dichlorophenyl)-4-methyl-N-(piperidin-1-yl)-1H-pyrazole-3-carboxamide], which “rightward shift of THC dose-effect curve” value (C57BL/6J mice; 1 mg/kg antagonist i.p. 10 min before THC, both sexes) is on record?
**A.** Its value is ~ 7 fold.

**Q.** And the “effect of antagonist on substitution by 1 mg/kg 11-OH-THC” value (C57BL/6J mice; 1 mg/kg rimonabant or 3 mg/kg SR144528 i.p. 10 min prior, n=8/sex)?
**A.** The value was “blocked maximal substitution produced by 1 mg/kg 11-OH-THC”.

**Q.** What about the “response rate compared to vehicle” value (C57BL/6J mice; male mice, subset n=8) of the same compound?
**A.** Its value is “significantly suppressed compared to vehicle alone treatment”.

**Q.** Which cannabimimetic effects [1] does the source give for `CCCCCc1cc(O)c2c(c1)OC(C)(C)[C@@H]1CCC(C(=O)O)=C[C@@H]21` [THC-COOH, 11-nor-9-carboxy-Δ^9-tetrahydrocannabinol] here?
**A.** The cannabimimetic effects was “lacks cannabimimetic effects”.

**Q.** For `CCCCCc1cc(O)c2c(c1)OC(C)(C)[C@@H]1CCC(C)=C[C@@H]21` [THC, Δ^9-tetrahydrocanabinol], which “functional character in [35S]GTPγS assay” value (CB1 receptor [2]) is on record?
**A.** Its value is “partial agonists”.

**Q.** What about the “functional character in [35S]GTPγS assay” value (CB1 receptor [3]) of the same compound?
**A.** The value was “partial agonists”.

**Q.** What about the “effect on body temperature” value (ICR mice [4]) of the same compound?
**A.** The value was “decreases in body temperature”.

**Q.** And the “effect on ring immobility” value (ICR mice [5])?
**A.** Its value is “clear and significant dose-dependent increases in ring immobility”.

**Q.** And the “effect on locomotor activity” value (ICR mice [6])?
**A.** The value was “Neither drug significantly decreased locomotor activity”.

**Q.** What about the “response rate compared to vehicle” value (C57BL/6J mice; all mice (15 female, 20 male), first and second THC dose-effect curves) of the same compound?
**A.** The value was “significantly increased overall responding across both sexes at doses of 3 and 5.6 mg/kg during the first test and over a dose range of 3–10 mg/kg during the second test”.

**Q.** What about the “response rate compared to vehicle” value (C57BL/6J mice; female mice, subset n=8) of the same compound?
**A.** Its value is “but not in females”.

**Q.** What about the “response rate compared to vehicle” value (C57BL/6J mice; male mice, subset n=8) of the same compound?
**A.** The value was “significantly decreased by 30 mg/kg THC”.

**Q.** And the “substitution for the THC training dose” value (C57BL/6J mice)?
**A.** The value was “dose-dependently substituted for the 5.6 mg/kg training dose”.

**Q.** What about the “more potent in female than in male rats” value (Sprague-Dawley rats; THC drug discrimination) of the same compound?
**A.** Its value is 2.8 fold.

**Q.** And the “substitution for the THC training dose” value (Sprague-Dawley rats; rats of both sexes)?
**A.** The value was “dose-dependently substituted for the 1.7 mg/kg training dose in both sexes”.

**Q.** What about the “response rate compared to vehicle” value (Sprague-Dawley rats; rats, both sexes) of the same compound?
**A.** Its value is 3 mg/kg THC significantly decreased overall responding across both sexes.

**Q.** For “11-OH-Δ^9-tetrahydrocannabinol [11-OH-THC]”, which “effect on body temperature” value (ICR mice [4]) is on record?
**A.** Its value is “decreases in body temperature”.

**Q.** And the “greater potency than THC, hypothermia” value (ICR mice [4]; ICR mice, range across sexes)?
**A.** The value was 7- to 31 fold.

**Q.** What about the “Body Temperature ED50 (± SEM)” value (ICR mice [4]; female ICR mice) of the same compound?
**A.** The value was 0.19 (0.006–6.1).

**Q.** And the “Body Temperature ED50 (± SEM)” value (ICR mice [4]; male ICR mice)?
**A.** The value was 0.70 (0.22–2.26).

**Q.** What about the “effect on ring immobility” value (ICR mice [5]) of the same compound?
**A.** The value was “clear and significant dose-dependent increases in ring immobility”.

**Q.** What about the “greater potency than THC, catalepsy” value (ICR mice [5]; ICR mice, range across sexes) of the same compound?
**A.** The value was 7- to 15 fold.

**Q.** And the “Ring Immobility ED50 (± SEM)” value (ICR mice [5]; female ICR mice)?
**A.** The value was 0.16 (out of range).

**Q.** And the “Ring Immobility ED50 (± SEM)” value (ICR mice [5]; male ICR mice)?
**A.** The value was 0.57 (0.07–4.57).

**Q.** And the “effect on locomotor activity” value (ICR mice [6])?
**A.** Its value is “Neither drug significantly decreased locomotor activity”.

**Q.** And the “greater potency than THC in THC drug discrimination” value (C57BL/6J mice; C57Bl/6J mice, range across sexes)?
**A.** The value was 7- to 9 fold.

**Q.** What about the “more potent than THC in THC drug discrimination” value (C57BL/6J mice; female mice) of the same compound?
**A.** The value was 7 fold.

**Q.** What about the “response rate compared to vehicle” value (C57BL/6J mice; female mice, subset n=8) of the same compound?
**A.** The value was “but not in females”.

**Q.** And the “ED50 (± SEM), THC drug discrimination” value (C57BL/6J mice; female mice, subset n=8)?
**A.** The value was 0.28 mg/kg.

**Q.** What about the “more potent than THC in THC drug discrimination” value (C57BL/6J mice; male mice) of the same compound?
**A.** The value was 9 fold.

**Q.** And the “response rate compared to vehicle” value (C57BL/6J mice; male mice, subset n=8)?
**A.** Its value is “significantly decreased by 3 mg/kg 11-OH-THC”.

**Q.** And the “ED50 (± SEM), THC drug discrimination” value (C57BL/6J mice; male mice, subset n=8)?
**A.** Its value is 0.24 mg/kg.

**Q.** And the “substitution for the THC training dose” value (C57BL/6J mice)?
**A.** The value was “dose-dependently substituted for THC”.

**Q.** And the “potency in female vs male rats” value (rats)?
**A.** Its value is “about twice as potent in female than male rats”.

**Q.** Which results are given for `CCCCCCC(C)(C)c1ccc([C@@H]2C[C@H](O)CC[C@H]2CCCO)c(O)c1` [CP55,940]?
**A.** Ki (CB1 receptor [7]; female mice): 0.48 nM; Ki (CB1 receptor [7]; male mice): 0.56 nM
